# “Also recorded” adds a separate entry of the source. Read-outs that look alike come from different tables or passages of the source.
# Experiments:
# Sigma2 = target: T1, Sigma2 (Rattus norvegicus, UniProt Q5U3Y7); assay: NIMH-PDSP radioligand binding, Sigma-2
# T1 sequence (Q5U3Y7 1-176): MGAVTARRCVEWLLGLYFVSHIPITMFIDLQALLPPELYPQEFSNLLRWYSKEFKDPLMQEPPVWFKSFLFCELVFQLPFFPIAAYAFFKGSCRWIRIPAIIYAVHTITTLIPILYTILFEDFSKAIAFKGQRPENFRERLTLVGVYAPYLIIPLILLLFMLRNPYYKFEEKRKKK
# Dopamine 1 (D1) = Dopamine 1 (D1) (Homo sapiens, UniProt P21728); assay: NIMH-PDSP radioligand binding, D1
# Sequence of Dopamine 1 (D1) (P21728 whole entry): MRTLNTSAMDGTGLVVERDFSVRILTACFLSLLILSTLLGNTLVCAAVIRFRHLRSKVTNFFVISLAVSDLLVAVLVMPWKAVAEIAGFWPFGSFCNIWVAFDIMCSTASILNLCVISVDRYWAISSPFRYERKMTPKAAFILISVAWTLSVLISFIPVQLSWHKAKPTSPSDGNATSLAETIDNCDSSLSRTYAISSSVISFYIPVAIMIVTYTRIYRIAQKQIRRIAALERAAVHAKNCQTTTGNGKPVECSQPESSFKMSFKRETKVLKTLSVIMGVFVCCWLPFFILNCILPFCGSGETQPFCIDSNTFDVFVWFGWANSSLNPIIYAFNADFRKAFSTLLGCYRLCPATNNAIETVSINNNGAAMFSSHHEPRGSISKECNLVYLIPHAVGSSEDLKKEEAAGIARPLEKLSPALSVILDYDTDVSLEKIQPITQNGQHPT
# [1] = target: μ- opioid receptors (MOR) (Homo sapiens, UniProt P35372); assay: NIMH-PDSP radioligand binding, MOR
# Sequence of μ- opioid receptors (MOR) (P35372 whole entry): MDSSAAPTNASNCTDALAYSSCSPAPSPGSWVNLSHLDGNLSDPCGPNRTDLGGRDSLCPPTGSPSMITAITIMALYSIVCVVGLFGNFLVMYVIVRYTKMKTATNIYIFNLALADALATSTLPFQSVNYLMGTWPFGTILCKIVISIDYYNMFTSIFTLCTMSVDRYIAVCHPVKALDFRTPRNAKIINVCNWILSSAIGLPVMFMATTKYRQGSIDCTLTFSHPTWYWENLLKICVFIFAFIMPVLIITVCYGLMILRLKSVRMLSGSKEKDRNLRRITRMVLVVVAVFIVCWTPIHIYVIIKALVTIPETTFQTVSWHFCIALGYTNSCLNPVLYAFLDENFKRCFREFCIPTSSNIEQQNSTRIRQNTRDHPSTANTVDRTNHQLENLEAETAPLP
# Serotonin 2A (5-HT2A) = Serotonin 2A (5-HT2A) (Homo sapiens, UniProt P28223); assay: NIMH-PDSP radioligand binding, 5-HT2A
# Sequence of Serotonin 2A (5-HT2A) (P28223 whole entry): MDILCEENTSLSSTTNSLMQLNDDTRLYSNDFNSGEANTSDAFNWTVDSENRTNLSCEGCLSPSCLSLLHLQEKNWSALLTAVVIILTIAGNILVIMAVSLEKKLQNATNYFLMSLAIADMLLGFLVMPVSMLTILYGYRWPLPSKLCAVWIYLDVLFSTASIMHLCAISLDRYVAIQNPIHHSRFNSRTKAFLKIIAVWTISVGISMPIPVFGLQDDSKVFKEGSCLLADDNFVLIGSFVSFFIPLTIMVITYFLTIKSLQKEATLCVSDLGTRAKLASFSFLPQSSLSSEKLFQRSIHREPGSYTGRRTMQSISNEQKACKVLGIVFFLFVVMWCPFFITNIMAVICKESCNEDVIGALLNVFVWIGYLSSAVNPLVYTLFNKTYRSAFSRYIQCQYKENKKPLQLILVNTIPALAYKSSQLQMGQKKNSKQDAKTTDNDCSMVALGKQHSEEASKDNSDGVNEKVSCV
# Dopamine 2 (D2) = Dopamine 2 (D2) (Homo sapiens, UniProt P14416); assay: NIMH-PDSP radioligand binding, D2
# Sequence of Dopamine 2 (D2) (P14416 whole entry): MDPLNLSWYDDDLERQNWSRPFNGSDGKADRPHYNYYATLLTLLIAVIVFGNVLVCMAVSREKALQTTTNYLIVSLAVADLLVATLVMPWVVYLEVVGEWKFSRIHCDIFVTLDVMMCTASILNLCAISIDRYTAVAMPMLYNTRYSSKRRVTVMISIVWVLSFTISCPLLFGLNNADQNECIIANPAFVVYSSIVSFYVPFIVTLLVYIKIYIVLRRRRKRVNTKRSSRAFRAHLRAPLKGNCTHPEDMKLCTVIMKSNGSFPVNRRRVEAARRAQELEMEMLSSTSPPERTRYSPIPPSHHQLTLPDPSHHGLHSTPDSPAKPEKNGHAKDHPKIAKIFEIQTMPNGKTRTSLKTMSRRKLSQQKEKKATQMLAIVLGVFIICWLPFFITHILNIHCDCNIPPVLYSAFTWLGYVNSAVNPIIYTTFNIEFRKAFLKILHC
# MES-induced seizures [2] = assay: Anticonvulsant protection test in rats; type: in vivo; settings: 30 mg/kg
# Method in brief: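 Rats were dosed orally at 30 mg/kg in 0.04 ml/10 g. Corneal electrodes primed with 0.5% tetracaine HCl electrolyte delivered 60 Hz alternating current, 150 mA, for 0.2 s. Protection meant abolition of the hindlimb tonic extensor component of the seizure.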
# rats = assay: Acute toxicity, minimal motor impairment in rats; type: in vivo; settings: 30 mg/kg
# [3] = system: Metrazol-induced clonic seizures; assay: Subcutaneous Metrazol seizure threshold test; type: in vivo, mice; settings: for scMET (30) N/F, animals active over tested: 30 mg/kg; for scMET (100) N/F, animals active over tested: 100 mg/kg
# [4] = target: κ- opioid receptors (KOR) (Rattus norvegicus, UniProt P34975); assay: NIMH-PDSP radioligand binding, KOR
# Sequence of κ- opioid receptors (KOR) (P34975 whole entry): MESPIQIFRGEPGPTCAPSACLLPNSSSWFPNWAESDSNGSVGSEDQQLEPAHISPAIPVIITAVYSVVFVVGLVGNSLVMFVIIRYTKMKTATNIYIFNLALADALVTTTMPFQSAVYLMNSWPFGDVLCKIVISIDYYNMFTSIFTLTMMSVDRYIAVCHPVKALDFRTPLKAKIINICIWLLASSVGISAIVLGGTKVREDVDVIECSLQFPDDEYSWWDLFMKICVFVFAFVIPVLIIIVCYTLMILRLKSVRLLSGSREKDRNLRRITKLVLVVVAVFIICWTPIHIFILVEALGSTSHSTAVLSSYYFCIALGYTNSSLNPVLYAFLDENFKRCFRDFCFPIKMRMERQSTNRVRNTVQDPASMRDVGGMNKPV
# [5] = target: Serotonin Transporter (SERT) (Homo sapiens, UniProt P31645); assay: NIMH-PDSP radioligand binding, SERT
# Sequence of Serotonin Transporter (SERT) (P31645 whole entry): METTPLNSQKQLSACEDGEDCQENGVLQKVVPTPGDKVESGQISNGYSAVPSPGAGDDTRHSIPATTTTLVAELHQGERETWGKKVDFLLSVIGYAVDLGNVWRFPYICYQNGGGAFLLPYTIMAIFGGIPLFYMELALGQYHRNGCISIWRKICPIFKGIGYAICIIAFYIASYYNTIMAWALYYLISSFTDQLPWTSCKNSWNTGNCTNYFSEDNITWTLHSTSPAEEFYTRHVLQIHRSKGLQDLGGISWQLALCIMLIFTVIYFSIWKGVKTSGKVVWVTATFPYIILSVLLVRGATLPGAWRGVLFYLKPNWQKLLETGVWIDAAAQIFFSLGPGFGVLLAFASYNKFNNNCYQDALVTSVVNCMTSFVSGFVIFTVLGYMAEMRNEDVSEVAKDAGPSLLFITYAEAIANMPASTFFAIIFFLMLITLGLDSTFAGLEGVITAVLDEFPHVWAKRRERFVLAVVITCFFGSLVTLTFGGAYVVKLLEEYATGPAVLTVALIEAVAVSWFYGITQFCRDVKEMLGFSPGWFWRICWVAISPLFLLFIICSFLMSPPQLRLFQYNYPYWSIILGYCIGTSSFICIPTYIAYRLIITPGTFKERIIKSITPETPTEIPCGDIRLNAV
# [6] = target: Norepinephrine Transporter (NET) (Homo sapiens, UniProt P23975); assay: NIMH-PDSP radioligand binding, NET
# Sequence of Norepinephrine Transporter (NET) (P23975 whole entry): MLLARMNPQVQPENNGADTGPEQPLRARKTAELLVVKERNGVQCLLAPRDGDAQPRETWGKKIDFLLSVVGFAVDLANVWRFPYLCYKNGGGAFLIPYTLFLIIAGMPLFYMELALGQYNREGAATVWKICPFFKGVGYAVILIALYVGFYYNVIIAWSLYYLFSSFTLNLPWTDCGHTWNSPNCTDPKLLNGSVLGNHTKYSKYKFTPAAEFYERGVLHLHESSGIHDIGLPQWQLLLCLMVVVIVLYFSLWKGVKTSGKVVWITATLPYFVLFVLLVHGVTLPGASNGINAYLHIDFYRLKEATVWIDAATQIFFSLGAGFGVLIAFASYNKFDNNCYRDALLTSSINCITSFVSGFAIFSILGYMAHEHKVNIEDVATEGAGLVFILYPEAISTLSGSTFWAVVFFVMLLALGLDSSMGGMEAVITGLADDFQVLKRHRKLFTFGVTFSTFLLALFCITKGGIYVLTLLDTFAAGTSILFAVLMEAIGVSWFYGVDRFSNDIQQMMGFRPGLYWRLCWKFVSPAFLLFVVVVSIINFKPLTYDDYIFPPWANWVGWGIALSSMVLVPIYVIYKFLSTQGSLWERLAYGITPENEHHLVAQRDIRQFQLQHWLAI
# Sigma1 = Sigma1 (Rattus norvegicus, UniProt Q9R0C9); assay: NIMH-PDSP radioligand binding, Sigma-1
# Sequence of Sigma1 (Q9R0C9 whole entry): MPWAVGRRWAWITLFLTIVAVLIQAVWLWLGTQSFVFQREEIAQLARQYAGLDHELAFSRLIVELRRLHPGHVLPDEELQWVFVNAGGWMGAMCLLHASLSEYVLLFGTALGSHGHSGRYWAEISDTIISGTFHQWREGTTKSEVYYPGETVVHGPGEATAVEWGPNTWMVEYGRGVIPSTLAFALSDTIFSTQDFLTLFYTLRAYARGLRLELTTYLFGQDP
# 6HZ = 6HZ test; type: in vivo; settings: 50 mg/kg
# [7] = system: PCP site of the NMDA receptor complex; assay: [3H]; type: binding, rat
# Method in brief: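 Washed rat forebrain homogenate (30 ug/mL protein) in 10 mM HEPES, pH 7.4, with 1 nM (+)-[3H]MK-801, 100 uM glutamate, 30 uM glycine and varied competitor concentrations. Nonspecific binding was set with 30 uM (+)-MK-801. Incubation ran 2 h at room temperature, then vacuum filtration onto GF/B filters, three buffer washes and scintillation counting.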
# MES-induced seizures [8] = assay: Maximal electroshock; type: in vivo, mice; settings: for MES (30) N/F, animals active over tested: 30 mg/kg i.p.; for MES (100) N/F, animals active over tested: 100 mg/kg i.p.; for MES neuroprotective activity (in words): mouse, in vivo; for MES (300) N/F, animals active over tested: 300 mg/kg i.p.
# Method in brief: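 Mice received test compound i.p. at 30, 100 or 300 mg/kg in 0.01 ml/g and were tested at various intervals after dosing. Corneal electrodes primed with 0.5% tetracaine HCl electrolyte delivered 60 Hz alternating current, 50 mA, for 0.2 s. An animal counted as protected when the hindlimb tonic extensor component was abolished. Results are scored as animals protected over tested.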
# mice = assay: Acute toxicity, minimal motor impairment; type: in vivo; settings: for TOX (30) N/F, animals toxic over tested / TOX (65) N/F, animals toxic over tested / TOX (100) N/F, animals toxic over tested / TOX (300) N/F, animals toxic over tested: rotorod; for TOX (30) N/F, animals toxic over tested: 30 mg/kg
# [9] = target: Dopamine Transporter (DAT) (Homo sapiens, UniProt Q01959); assay: NIMH-PDSP radioligand binding, DAT
# Sequence of Dopamine Transporter (DAT) (Q01959 whole entry): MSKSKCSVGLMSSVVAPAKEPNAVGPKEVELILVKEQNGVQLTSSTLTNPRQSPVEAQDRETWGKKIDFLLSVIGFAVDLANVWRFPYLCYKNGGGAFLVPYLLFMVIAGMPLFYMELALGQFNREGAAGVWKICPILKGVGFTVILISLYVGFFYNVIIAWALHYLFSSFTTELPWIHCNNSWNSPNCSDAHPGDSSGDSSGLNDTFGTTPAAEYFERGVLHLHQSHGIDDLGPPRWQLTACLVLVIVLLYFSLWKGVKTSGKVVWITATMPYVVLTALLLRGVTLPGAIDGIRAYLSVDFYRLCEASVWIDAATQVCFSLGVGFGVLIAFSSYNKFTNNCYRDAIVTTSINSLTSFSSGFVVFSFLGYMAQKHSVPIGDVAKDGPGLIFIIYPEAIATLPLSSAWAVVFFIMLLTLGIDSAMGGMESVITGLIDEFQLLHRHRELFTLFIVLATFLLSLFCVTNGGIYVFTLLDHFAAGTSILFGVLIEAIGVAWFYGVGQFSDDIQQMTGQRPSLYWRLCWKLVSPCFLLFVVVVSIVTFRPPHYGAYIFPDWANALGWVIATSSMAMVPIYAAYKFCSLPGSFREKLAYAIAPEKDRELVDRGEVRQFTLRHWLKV
# [10] = system: PCP site of the NMDA receptor complex; settings: ref [39], [40]; cited from earlier work
# MES-induced seizures [11] = settings: literature statement, no reference given; cited from earlier work
# [12] = read-out: Sigma 2 binding affinity, Rat C12, hot ligand DTG
# [13] = read-out: D1 binding affinity, Human Cloned, hot ligand SCH23390
# [14] = read-out: MOR binding affinity, Human Cloned, hot ligand DAMGO
# [15] = read-out: 5HT2A binding affinity, Human Cloned, hot ligand Ketanserin
# [16] = read-out: D2 binding affinity, Human Cloned, hot ligand N-Methylspiperone
# [17] = read-out: KOR binding affinity, Rat Cloned, hot ligand U69593
# [18] = read-out: SERT binding affinity, Human Cloned, hot ligand Citalopram
# [19] = read-out: NET binding affinity, Human Cloned, hot ligand Nisoxetine
# [20] = read-out: Sigma 1 binding affinity, Rat Brain, hot ligand Pentazocine(+)
# [21] = read-out: DAT binding affinity, Human Cloned, hot ligand WIN35428
compound,measurement,setting,value
Fc1ccc(C2(NCCN3CCCCC3)CC3CCC2C3)cc1 (stereo not drawn) [Compound 5b],Ki,Sigma2; [12],> 10 µM
same,Ki,Dopamine 1 (D1); [13],> 10 µM
same,Ki,[1]; [14],> 10 µM
same,Ki,Serotonin 2A (5-HT2A); [15],8.82 µM
same,Ki,Dopamine 2 (D2); [16],> 10 µM
same,protection in rats (in words),MES-induced seizures [2],did not display any protection
same,toxicity in rats (in words),rats,did not display any protection or toxicity
same,"scMET (30) N/F, animals active over tested",[3]; 0.5 h,0/1 0/1
same,"scMET (30) N/F, animals active over tested",[3]; 4.0 h,0/1 0/1
same,"scMET (100) N/F, animals active over tested",[3]; 0.5 h,0/1 0/1
same,"scMET (100) N/F, animals active over tested",[3]; 4.0 h,0/1 0/1
same,Ki,[4]; [17],3.55 µM
same,Ki,[5]; [18],> 10 µM
same,Ki,[6]; [19],> 10 µM
same,Ki,Sigma1; [20],> 10 µM
same,"6HZ (50), animals active over tested",6HZ; 0.5 h,0/4
same,affinity for NMDA (in words),[7],did not exhibit significant affinity
same,"MES (30) N/F, animals active over tested",MES-induced seizures [8]; 0.5 h,0/1 0/1
same,"MES (30) N/F, animals active over tested",MES-induced seizures [8]; 4.0 h,0/1 0/1
same,"MES (100) N/F, animals active over tested",MES-induced seizures [8]; 0.5 h,2/3
same,"MES (100) N/F, animals active over tested",MES-induced seizures [8]; 4.0 h,0/3
same,MES neuroprotective activity (in words),MES-induced seizures [8],displayed MES neuroprotective activity
same,TOX comments,"mice; 50 mg/kg, 0.25 h",Clonic seizures
same,TOX comments,"mice; 100 mg/kg, 0.5 h",Clonic seizures
same,TOX comments,"mice; 300 mg/kg, 0.5 h",Death
same,"TOX (30) N/F, animals toxic over tested",mice; 0.5 h,0/4
same,"TOX (30) N/F, animals toxic over tested",mice; 4.0 h,0/2
same,"TOX (65) N/F, animals toxic over tested","mice; 65 mg/kg, 0.5 h",2/4
same,"TOX (100) N/F, animals toxic over tested","mice; 100 mg/kg, 0.5 h",3/8
same,"TOX (100) N/F, animals toxic over tested","mice; 100 mg/kg, 4.0 h",0/4
same,"TOX (300) N/F, animals toxic over tested","mice; 300 mg/kg, 0.5 h",4/4 /
same,Ki,[9]; [21],1.23 µM
"Fc1ccc(C2(NCCN3CCOCC3)CC3CCC2C3)cc1 (stereo not drawn) [Compound 5d, 2-(4-Fluorophenyl)-N-(2-morpholinoethyl)bicyclo [2.2.1]heptan-2-amine]",Ki,Sigma2,> 10 µM
same,Ki,Dopamine 1 (D1),> 10 µM
same,Ki,[1],> 10 µM
same,Ki,Serotonin 2A (5-HT2A),> 10 µM
same,Ki,Dopamine 2 (D2),> 10 µM
same,protection in rats (in words),MES-induced seizures [2],did not display any protection
same,toxicity in rats (in words),rats,did not display any protection or toxicity
same,"scMET (30) N/F, animals active over tested",[3]; 0.5 h,0/1 0/1
same,"scMET (30) N/F, animals active over tested",[3]; 4.0 h,0/1 0/1
same,"scMET (100) N/F, animals active over tested",[3]; 0.5 h,0/1 0/1
same,"scMET (100) N/F, animals active over tested",[3]; 4.0 h,0/1 0/1
same,Ki,[4],> 10 µM
same,Ki,[5],> 10 µM
same,Ki,[6],> 10 µM
same,Ki,Sigma1,> 10 µM
same,"6HZ (50), animals active over tested",6HZ; 0.5 h,1/4 1/4
same,"6HZ (50), animals active over tested",6HZ; 4.0 h,1/4 1/4
same,affinity for NMDA (in words),[7],did not exhibit significant affinity
same,"MES (30) N/F, animals active over tested",MES-induced seizures [8]; 0.5 h,0/1 0/1
same,"MES (30) N/F, animals active over tested",MES-induced seizures [8]; 4.0 h,0/1 0/1
same,"MES (100) N/F, animals active over tested",MES-induced seizures [8]; 0.5 h,2/3
same,"MES (100) N/F, animals active over tested",MES-induced seizures [8]; 4.0 h,0/3
same,"MES (300) N/F, animals active over tested",MES-induced seizures [8]; 0.5 h,1/1
same,"MES (300) N/F, animals active over tested",MES-induced seizures [8]; 4.0 h,0/0
same,MES neuroprotective activity (in words),MES-induced seizures [8],displayed MES neuroprotective activity
same,TOX comments,"mice; 65 mg/kg, 0.25 h",Clonic seizures
same,TOX comments,"mice; 100 mg/kg, 0.5 h",Clonic seizures
same,TOX comments,"mice; 300 mg/kg, 0.5 h",Loss of righting reflex; also recorded: Death
same,"TOX (30) N/F, animals toxic over tested",mice; 0.5 h,0/4
same,"TOX (30) N/F, animals toxic over tested",mice; 4.0 h,0/2
same,"TOX (65) N/F, animals toxic over tested","mice; 65 mg/kg, 0.5 h",0/4 0/4
same,"TOX (65) N/F, animals toxic over tested","mice; 65 mg/kg, 4.0 h",0/4 0/4
same,"TOX (100) N/F, animals toxic over tested","mice; 100 mg/kg, 0.5 h",1/8
same,"TOX (100) N/F, animals toxic over tested","mice; 100 mg/kg, 4.0 h",0/4
same,"TOX (300) N/F, animals toxic over tested","mice; 300 mg/kg, 0.5 h",4/4 /
same,Ki,[9],6.48 µM
Fc1ccc(C2(NCCN3CCCC3)CC3CCC2C3)cc1 (stereo not drawn) [Compound 5f],Ki,Sigma2; [12],> 10 µM
same,Ki,Dopamine 1 (D1); [13],> 10 µM
same,Ki,[1]; [14],> 10 µM
same,Ki,Serotonin 2A (5-HT2A); [15],> 10 µM
same,Ki,Dopamine 2 (D2); [16],> 10 µM
same,"scMET (30) N/F, animals active over tested",[3]; 0.5 h,0/1 0/1
same,"scMET (30) N/F, animals active over tested",[3]; 4.0 h,0/1 0/1
same,"scMET (100) N/F, animals active over tested",[3]; 0.5 h,0/1 0/1
same,"scMET (100) N/F, animals active over tested",[3]; 4.0 h,0/1 0/1
same,Ki,[4]; [17],2.11 µM
same,Ki,[5]; [18],4.61 µM
same,Ki,[6]; [19],> 10 µM
same,Ki,Sigma1; [20],> 10 µM
same,% inhibition of 1 nM [3H] (+)-MK-801,"[7]; compound at 10 μM (10,000 nM)",greater than 90%
same,IC50,"[7]; rat forebrain homogenate, 1 nM (+)-[3H]MK-801",8.66 ± 2.56 µM
same,Ki,"[7]; read-out: NMDA affinity Ki, calculated by Cheng and Prusoff equation",5.82 µM
same,"MES (30) N/F, animals active over tested",MES-induced seizures [8]; 0.5 h,0/1 0/1
same,"MES (30) N/F, animals active over tested",MES-induced seizures [8]; 4.0 h,0/1 0/1
same,"MES (100) N/F, animals active over tested",MES-induced seizures [8]; 0.5 h,1/3
same,"MES (100) N/F, animals active over tested",MES-induced seizures [8]; 4.0 h,0/1
same,TOX comments,"mice; 100 mg/kg, 0.5 h",Clonic seizures
same,TOX comments,"mice; 300 mg/kg, 0.5 h",Death
same,"TOX (30) N/F, animals toxic over tested",mice; 0.5 h,0/4
same,"TOX (30) N/F, animals toxic over tested",mice; 4.0 h,0/2
same,"TOX (100) N/F, animals toxic over tested","mice; 100 mg/kg, 0.5 h",5/8
same,"TOX (100) N/F, animals toxic over tested","mice; 100 mg/kg, 4.0 h",0/4
same,"TOX (300) N/F, animals toxic over tested","mice; 300 mg/kg, 0.5 h",4/4 /
same,Ki,[9]; [21],0.226 µM
"CN1CC[C@@]23CCCC[C@@H]2[C@@H]1Cc1ccc(O)cc13 [DX, dextrophan]",activity / affinity at NMDA (in words),[10],μM affinity
"COc1ccc2c(c1)[C@]13CCCC[C@@H]1[C@H](C2)N(C)CC3 [DXM, dextromethorphan]",activity / affinity at NMDA (in words),[10],low activity at NMDA
same,neuroprotective activity in the MES test (in words),MES-induced seizures [11],neuroprotective activity in the MES test

# Reference: publication PMC3115441 (Chemical biology & drug design, 2011)
